# The sample as a whole holds a higher share of hits than the screen did.
# T cruzi repl: inhibitors of intracellular T. cruzi growth, primary screen, luminescence, NIH3T3 host cells; T. cruzi beta-gal in NIH3T3, 90 h; inhibition, % (concentration not given with the values); 300,000 compounds, 1.4% hits;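 active = mean inhibition across valid replicates above about 55%, limit read from the data; inconclusive = mean below that limit but half or more replicates reach it; inactive = mean below it, under half of replicates reach it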;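 note: signal also drops with host cell toxicity which is not excluded here; 0% = plate median of DMSO wells and 100% = zero luminescence signal; higher percent means less beta-gal luminescence so fewer parasites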
#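 compound dosing = single 50 nL compound addition per well in DMSO | material = NIH/3T3 host cells with β-galactosidase reporter T. cruzi | input = 5,000 host fibroblasts per well | timing = ≥90 h infection period, 3 h prior cell attachment | read-out basis = percent inhibition of parasite-derived β-gal signal | detection = GalScreen β-gal luminescence, detergent lysis, 60 min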
# PolyA inh: polyadenylation inhibitors in yeast reporter cells, primary screen, luminescence, S. cerevisiae; S. cerevisiae SKY197-pL101 polyadenylation reporter, beta-gal luminescence; efflux-impaired pdr1/pdr3 knockout yeast; score 100 = 6 SD above DMSO; 300,000 compounds, 0.02% hits; activity score, % at 12 µM;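 active = lowest replicate activity score at least 50, where 100 means six control SD above control mean; inconclusive = lowest score under 50 but half or more replicates reach 50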;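 note: yeast exposed to compound for 9 h at 30 °C; higher score means more reporter readthrough which indicates perturbed polyadenylation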
# NALP1 yeast inh: NALP1 inflammasome inhibitors in reconstituted yeast, colorimetric, S. cerevisiae, triplicate retest. S. cerevisiae NALP1/ASC/caspase-1 growth, X-gal OD620, 72 h. inhibition, % at 10 µM. 280,000 compounds, 0.61% hits. AID 2071, 2009; in the data active = inhibition mostly above about 24%, no sharp cut-off; inactive = mostly below about 32%
# Calb FLC: C. albicans growth inhibition with fluconazole, primary screen, CaCi-2 strain, Alamar Blue fluorescence; 300,000 compounds, 0.57% hits; C. albicans CaCi-2 + fluconazole, 48 h; growth inhibition, % (no concentration beside the values);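 active = growth inhibition above about 58% in most replicates, limit read from the data, passing the limit was not always enough; inconclusive = exactly half the replicates above a set limit; inactive = most replicates below a set limit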;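 note: all wells also contain fluconazole at 8 µg/ml as a sub-toxic cotreatment; 0% = median of DMSO wells and 100% = median of geldanamycin control wells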
# NLRP3 yeast inh: NALP3 inflammasome inhibitors in reconstituted yeast, primary screen, luminescence, uHTS | inhibition, % at 10 µM | Yeast reconstituted NLRP3/ASC/caspase-1, beta-gal luminescence, 24 h | 330,000 compounds, 0.39% hits;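 active = inhibition of 50% or more; inactive = inhibition below 50%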;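 note: plate controls were induced DMSO wells for no effect and uninduced yeast grown without galactose for full effect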
# Lmaj promast: Leishmania major promastigote growth inhibition, primary screen; Leishmania major promastigotes, resazurin fluorescence viability; inhibition, % at 10 µM; 200,000 compounds, 9% hits; AID 1063, 2008; in the data active = inhibition above about 50%;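 note: promastigotes grown with compound for 44 hours at 28 °C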
# * = called active by the depositor; ? = inconclusive; . = no result given.
SMILES,T cruzi repl,PolyA inh,NALP1 yeast inh,Calb FLC,NLRP3 yeast inh,Lmaj promast
COc1ccc(/C=N\NC(=O)COc2ccc(C(C)(C)C)cc2)cc1Cn1nc(C)cc1C,0,-3,38*,2,18,8
CC(C)(C)c1cc(C(=O)NNc2ccc(OC(F)(F)F)cc2)n(Cc2ccccc2)n1,39,-2,7,81*,15,.
COc1ccc(CN2CCN(Cc3cc4ccccc4o3)CC2CCO)cc1C (configuration not stated),55*,6,19,-4,8,.
CC(C)(C)C(=O)Nc1ccccc1C(=O)NCc1cccnc1,14,-2,1,-2,13,.
CCCn1c(CCNC(=O)c2ccco2)nc2ccccc21,-6,-16,11,-1,16,.
CC(=O)c1ccc(N2CCN(C(=O)c3ccco3)C(C)C2)c(F)c1 (configuration not stated),-1,.,3,0,3,64*
Cc1ccc2cc(C(c3nnnn3CC3CCCO3)N3CCc4ccccc4C3)c(=O)[nH]c2c1 (configuration not stated),-13,9,-2,-8,14,93*
COc1ccc(CN(C)Cc2nc3scc(-c4ccccc4)c3c(=O)[nH]2)cc1OC,5,-5,15,2,2,63*
CC(=O)N1CCOc2ccc(S(=O)(=O)N3CCCC(C)C3)cc21 (configuration not stated),-14,2,2,7,9,.
CC(C)c1ccc(NC(=O)COc2nnc(-c3cccs3)c(-c3cccs3)n2)cc1,11,-1,10,-5,30,83*
CCN(CCCC(=O)c1ccc(F)cc1)CCc1ccccc1,58*,?,21,-121,30,.
COc1ccc(C(=O)C(CCCCC(CN(C)C)C(=O)c2ccc(OC)cc2)CN(C)C)cc1 (configuration not stated),27,-4,25*,?,8,100*
O=C(Nc1ccccc1N1CCCCC1)c1ccc(-c2ccc(Cl)cc2)o1,-3,2,39,3,-1,1
O=C(NCCc1ccccc1)c1ccc2c(c1)S(=O)(=O)c1cc(Cl)ccc1C2=O,.,.,.,.,8,.
COc1ccccc1CNC(=O)CSc1ccc(-c2ccncc2)nn1,-3,-7,34,-1,-7,94*
O=Cc1c(Cl)nc2ccccn12,-14,13,-4,1,15,-2
O=C(Nc1nc2c(s1)CCCC2)c1cccnc1,-45,-5,1,16,35,-6
CCOC(=O)Cc1c(C)nc2cc(-c3ccc(Cl)cc3)[nH]n2c1=O,7,0,2,13,-11,-9
CC(C)CC(=O)NC(Nc1ccccc1F)C(Cl)(Cl)Cl (configuration not stated),0,-2,24,-19,14,63*
COc1ccc(S(=O)(=O)N2CCN(S(=O)(=O)c3ccc4c(c3)OCCO4)CC2)cc1,-9,12,-11,-2,20,-5
CN1C(=O)c2ccccc2Sc2ccc(NC(=O)NC3CC3)cc21,20,8,6,54,8,-6
COc1ccccc1N1CC=C(c2cccc([N+](=O)[O-])c2)NC1=O,4,-14,3,11,5,.
c1ccc(Cc2noc(CN3CCN(C4CCc5ccccc5C4)CC3)n2)cc1 (configuration not stated),?,-1,22,-11,25,87*
COc1cc(CCN2C(=O)c3cccc4cccc(c34)C2=O)c(S(=O)(=O)N2CCC(C)CC2)cc1OC,59*,-2,39,5,8,38
COC(=O)c1cc2c(=O)n3ccccc3nc2n(Cc2cccnc2)c1=N,-13,-14,.,17,14,19
SMILES,T cruzi repl,PolyA inh,NALP1 yeast inh,Calb FLC,NLRP3 yeast inh,Lmaj promast
O=C(Nc1ccc(C(=O)NCCCN2CCN(c3ccc(F)cc3)CC2)cc1)C1=CSCCO1,25,5,4,-3,14,.
O=C(CSc1ncccc1-c1nc2ccccc2[nH]1)N1CCN(c2ccccc2F)CC1,2,12,4,46,11,12
CS(=O)(=O)N(CC(=O)N1CCC(C(N)=O)CC1)c1ccc(Cl)c(C(F)(F)F)c1,-4,26,-1,-8,15,-9
CC[n+]1c(/C=C/c2ccc(N(C)C)cc2)ccc2ccccc21,49,-15,92*,-4,.,100*
CCOC(=O)C(Cc1ccc(O)cc1)NC(=O)CNC(=O)C1CCCN1C(=O)OC(C)(C)C (configuration not stated),-15,10,-5,-9,8,-4
CCCc1cc(=O)oc2cc(OCC(=O)NCCc3c[nH]c4ccccc34)ccc12,17,6,0,-5,15,.
CCOc1cc(C(=O)NCc2ccccc2)ccc1OCC(=O)N1CCOCC1,-1,2,0,98*,5,-4
CCN(c1ccccc1)S(=O)(=O)c1ccc(Cl)c(NC(=O)COC(=O)c2ccc[n+]([O-])c2)c1,-3,-14,15,?,-2,0
COc1cc2c(cc1NS(=O)(=O)N1CCCCC1)oc1ccccc12,-9,-15,4,-12,-13,96*
O=C(CO/N=C/c1ccc2c(c1)OCO2)Nc1cccc(Br)c1,-9,-11,.,-48,14,-3
CC(C)(C)c1ccc(S(=O)(=O)Nc2ccc(Cc3ccncc3)cc2)cc1,25,-13,24,0,-12,88*
CCOC(=O)c1ccc(CNCc2ccc(C)cc2)cc1,1,-4,36,-16,20,79*
CCOC(=O)C1=C(C)NC2=C(C(=O)CCC2)C1c1cccs1 (configuration not stated),-2,5,18,-5,9,16
Cc1ccc(-c2cc(N)n(Cc3ccc(Cl)cc3)n2)cc1,31,14,-6,-4,29,87*
Clc1ccc(C2[C@H]3CN(Cc4cccnc4)[C@H](c4ccccc4)C34CC2(c2ccccc2)C4)cn1 (some centres not stated),56*,2,.,13,9,.
CC(C)(C)c1ccc(CN2N=Nc3ccccc3S2(=O)=O)cc1,43,-45,12,1,11,101*
CCn1c(O)c(N=NC(=O)CNC(=O)c2ccco2)c2ccccc21,-2,18,.,1,25,1
CN(C)C(=O)C(CCN1CCC(O)(c2ccc(Cl)cc2)CC1)(c1ccccc1)c1ccccc1,?,-13,6,.,11,97*
